Laboratory results from ChEMBL document CHEMBL1800025 (J Med Chem, 2011).
Calls of active or inactive are those of the source. No cut-off for these calls is given here.

Tests used:
[1] = target: Dual specificity protein kinase CLK3 (Mus musculus, UniProt O35492); experiment: Inhibition of mouse recombinant GST-tagged CLK3 using GRSRSRSRSRSR as substrate
In short: (§1)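 Mouse GST-fusion CLK1 or CLK3 expressed in E. coli. Assay buffer A (Tris-HCl pH 7.5, MgCl2, EGTA, DTT, heparin) plus 0.15 mg/mL BSA. RS peptide 1 μg/assay, 15 μM ATP final, 30 C. Blank subtracted; activity expressed as percent of activity without inhibitor. DMSO controls. Concentration range up to 10 μM.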

[2] = target: T1, Dual specificity tyrosine-phosphorylation-regulated kinase 2 (Homo sapiens) (UniProt Q92630); experiment: Inhibition of human recombinant GST-tagged DYRK2 using […] as substrate and [gamma32]-ATP at 10 uM after 30 mins by scintillation counting
T1 sequence (whole entry): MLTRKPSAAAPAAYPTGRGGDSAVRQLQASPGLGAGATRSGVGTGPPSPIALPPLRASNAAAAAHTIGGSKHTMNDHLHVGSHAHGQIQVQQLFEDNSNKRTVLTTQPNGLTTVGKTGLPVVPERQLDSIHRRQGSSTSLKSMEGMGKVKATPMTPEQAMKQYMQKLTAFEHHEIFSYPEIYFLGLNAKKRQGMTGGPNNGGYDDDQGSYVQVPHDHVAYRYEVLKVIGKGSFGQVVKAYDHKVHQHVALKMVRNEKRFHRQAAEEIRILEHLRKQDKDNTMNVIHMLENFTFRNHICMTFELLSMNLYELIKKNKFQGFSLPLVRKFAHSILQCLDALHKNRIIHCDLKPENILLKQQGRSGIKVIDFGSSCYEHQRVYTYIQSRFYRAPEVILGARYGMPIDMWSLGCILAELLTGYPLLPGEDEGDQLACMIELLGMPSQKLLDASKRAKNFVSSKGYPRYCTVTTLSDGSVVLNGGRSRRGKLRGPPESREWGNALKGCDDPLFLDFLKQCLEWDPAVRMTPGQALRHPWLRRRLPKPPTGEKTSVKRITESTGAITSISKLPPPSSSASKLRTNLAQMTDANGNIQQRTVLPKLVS
In short: (§2)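 GST fusion kinases expressed in E. coli and purified on glutathione-agarose; DYRK1A is rat, DYRK2 is human. Assay buffer A (25 mM Tris-HCl pH 7.5, 10 mM MgCl2, 1 mM EGTA, 1 mM DTT, 50 μg/mL heparin) plus 0.15 mg/mL BSA. Woodtide 1.5 μg/assay with 15 μM [γ-33P]ATP, 30 min at 30 C. Product captured on P81 paper, washed in 1% phosphoric acid, scintillation counted. Activity expressed as percent of uninhibited control.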

[3] = target: Dual specificity protein kinase CLK1 (Mus musculus) (UniProt P22518); experiment: Inhibition of mouse recombinant GST-tagged CLK1 using GRSRSRSRSRSR as substrate at 10 uM; in short: as §1
[4] = target: Cyclin-dependent kinase 5/CDK5 activator 1 (Homo sapiens) (UniProt Q00535+Q15078); experiment: Inhibition of human recombinant CDK5/p25 at 10 uM; assay type: protein-complex assay
In short: (§3)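 Kinase assayed in buffer C (25 mM Mops pH 7.2, 60 mM beta-glycerophosphate, 30 mM p-nitrophenylphosphate, 15 mM MgCl2, 5 mM EGTA, 1 mM DTT, 0.1 mM vanadate) with 1 mg/mL histone H1. 15 μM ATP final, 30 C. Activity is percent of activity without inhibitor, after blank subtraction. DMSO controls.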

[5] = species on record: Sus scrofa; experiment: Inhibition of pig brain CK1 delta/epsilon using RRKHAAIGpSAYSITA as substrate at 10 uM
In short: (§4)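 Native CK1δ/ε from porcine brain, assayed in 3-fold diluted buffer C with 25 μM CKS peptide substrate. 15 μM ATP final, 30 C. Activity is percent of uninhibited control after blank subtraction, with DMSO controls. Inhibitor tested over a range of concentrations up to 10 μM.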

[6] = target: T2, Serine/threonine-protein kinase pim-1 (Homo sapiens, UniProt P11309); experiment: Inhibition of human recombinant Pim1 at 10 uM; in short: as §3
Target sequence in this assay (P11309 whole entry, looked up): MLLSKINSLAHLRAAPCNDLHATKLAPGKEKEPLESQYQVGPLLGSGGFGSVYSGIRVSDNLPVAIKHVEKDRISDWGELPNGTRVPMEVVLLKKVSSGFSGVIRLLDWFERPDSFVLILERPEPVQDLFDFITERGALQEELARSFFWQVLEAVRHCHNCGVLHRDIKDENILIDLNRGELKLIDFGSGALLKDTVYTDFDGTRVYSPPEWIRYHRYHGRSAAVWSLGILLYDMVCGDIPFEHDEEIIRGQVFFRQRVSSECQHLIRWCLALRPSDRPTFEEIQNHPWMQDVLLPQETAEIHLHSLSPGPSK

[7] = target: Dual specificity tyrosine-phosphorylation-regulated kinase 1A (Rattus norvegicus, UniProt Q63470); experiment: Inhibition of rat recombinant GST-tagged DYRK1A using KKISGRLSPIMTEQ as substrate and [gamma32]-ATP after 30 mins by scintillation counting
In short: as §2, with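 “BSA.” for “BSA. Woodtide 1.5 μg/assay with 15 μM [γ-33P]ATP, 30 min at 30 C.”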

[8] = target: Dual specificity protein kinase CLK1 (Mus musculus, UniProt P22518); experiment: Inhibition of mouse recombinant GST-tagged CLK1 using GRSRSRSRSRSR as substrate; in short: as §1
[9] = target: Glycogen synthase kinase-3 (Sus scrofa, UniProt B2LUN4+I6LNT8); experiment: Inhibition of pig brain GSK-3alpha/beta using YRRAAVPPSPSLSRHSSPHQSpEDEEE as substrate
In short: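 Compounds were tested at various concentrations, the highest being 10 μM, with DMSO dilution controls. Blanks were subtracted and activity was expressed as percent of the uninhibited maximum.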

[10] = target: T3, Dual specificity tyrosine-phosphorylation-regulated kinase 3 (Homo sapiens) (UniProt O43781); experiment: Inhibition of recombinant DYRK3-mediated SR 9G8 protein phosphorylation at 10 uM after 30 mins by SDS-PAGE followed by autoradiography
T3 sequence (whole entry): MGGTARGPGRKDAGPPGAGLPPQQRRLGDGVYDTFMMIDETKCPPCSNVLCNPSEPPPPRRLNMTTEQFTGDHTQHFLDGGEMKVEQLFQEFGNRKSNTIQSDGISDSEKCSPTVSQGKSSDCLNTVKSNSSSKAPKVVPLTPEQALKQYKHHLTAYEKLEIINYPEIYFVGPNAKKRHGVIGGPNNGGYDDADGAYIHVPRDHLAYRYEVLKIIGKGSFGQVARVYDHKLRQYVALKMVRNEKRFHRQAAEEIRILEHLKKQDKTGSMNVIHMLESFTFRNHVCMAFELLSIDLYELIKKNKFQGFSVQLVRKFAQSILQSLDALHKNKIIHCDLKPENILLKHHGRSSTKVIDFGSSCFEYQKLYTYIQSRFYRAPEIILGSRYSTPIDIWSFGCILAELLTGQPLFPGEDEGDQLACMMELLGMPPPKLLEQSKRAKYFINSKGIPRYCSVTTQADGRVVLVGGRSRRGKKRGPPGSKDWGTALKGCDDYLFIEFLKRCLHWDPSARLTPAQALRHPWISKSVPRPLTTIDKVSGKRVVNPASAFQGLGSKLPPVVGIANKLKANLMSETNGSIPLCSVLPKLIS
In short: (§5)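 Recombinant SR protein 9G8 (87 ng) phosphorylated by each kinase, diluted to equal specific activity toward RS peptide. 15 μM [γ-33P]ATP, 30 min at 30 C, with or without 10 μM inhibitor. Reaction stopped in loading buffer; SDS-PAGE and autoradiography.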

[11] = target: Dual specificity protein kinase CLK1 (Homo sapiens) (UniProt P49759); experiment: Inhibition of recombinant CLK1-mediated SR 9G8 protein phosphorylation at 10 uM after 30 mins by SDS-PAGE followed by autoradiography; in short: as §5
[12] = target: Dual specificity protein kinase CLK1 (Homo sapiens) (UniProt P49759); experiment: Inhibition of CLK1-mediated SRp55 protein phosphorylation in TNFalpha-stimulated human HMEC1 cells after 1 hr by Western blot analysis; assay type: cell-based
In short: (§6)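 HMEC-1 cells grown in endothelial medium with 5% FCS at 37 C, 5% CO2. Serum-starved 1 h in basal medium, pretreated 1 h with inhibitor at varying concentrations, then stimulated with 10 ng/mL TNF-alpha. Lysed 2 min after stimulation. Phospho-SRp75 and phospho-SRp55 detected by Western blot with mAb1H4, GAPDH as loading control, quantified by densitometry. At least 3 independent experiments.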

[13] = target: Dual specificity protein kinase CLK3 (Homo sapiens) (UniProt P49761); experiment: Inhibition of CLK3-mediated SRp55 protein phosphorylation in TNFalpha-stimulated human HMEC1 cells after 1 hr by Western blot analysis; assay type: cell-based; in short: as §6
[14] = target: Dual specificity protein kinase CLK1 (Homo sapiens) (UniProt P49759); experiment: Inhibition of CLK1-mediated SRp75 protein phosphorylation in TNFalpha-stimulated human HMEC1 cells after 1 hr by Western blot analysis; assay type: cell-based; in short: as §6
[15] = target: Dual specificity protein kinase CLK3 (Homo sapiens) (UniProt P49761); experiment: Inhibition of CLK3-mediated SRp75 protein phosphorylation in TNFalpha-stimulated human HMEC1 cells after 1 hr by Western blot analysis; assay type: cell-based; in short: as §6
[16] = target: Dual specificity protein kinase CLK1 (Homo sapiens) (UniProt P49759); experiment: Inhibition of CLK1 transfected in human HeLa cells assessed as increase in exon inclusion ratio after 24 hrs by RT-PCR analysis; assay type: cell-based
In short: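 HeLa cells were transfected with […], with kinase-dead CLK1/K190R as comparator. Inhibitors at varying doses were added 3 h post-transfection, with 0.5% DMSO final in all cultures. Cells were harvested 24 h post-transfection, total RNA was extracted, and E1A splicing products were analysed by RT-PCR. Isoform molar ratios were measured by Bioanalyzer to give the exon inclusion ratio. Three independent samples were used.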

[17] = target: T1, Dual specificity tyrosine-phosphorylation-regulated kinase 2 (Homo sapiens); details: 10 uM
[18] = target: Dual specificity protein kinase CLK2 (Homo sapiens) (UniProt P49760); details: 10 uM
[19] = target: Dual specificity protein kinase CLK4 (Homo sapiens) (UniProt Q9HAZ1); details: 10 uM
[20] = target: T4, Dual specificity tyrosine-phosphorylation-regulated kinase 2 (Homo sapiens, UniProt Q92630); experiment: Inhibition of human recombinant GST-tagged DYRK2 using KKISGRLSPIMTEQ as substrate and [gamma32]-ATP after 30 mins by scintillation counting
T4 sequence (Q92630 whole entry): T1 sequence (whole entry)
In short: as §2, with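 “BSA.” for “BSA. Woodtide 1.5 μg/assay with 15 μM [γ-33P]ATP, 30 min at 30 C.”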

[21] = Inhibition of pig brain CK1 delta/epsilon using RRKHAAIGpSAYSITA as substrate; design: species or system Sus scrofa; in short: as §4
[22] = target: T2, Serine/threonine-protein kinase pim-1; experiment: Inhibition of human recombinant Pim1
In short: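 Kinase assayed in buffer C (25 mM Mops pH 7.2, 60 mM beta-glycerophosphate, 30 mM p-nitrophenylphosphate, 15 mM MgCl2, 5 mM EGTA, 1 mM DTT, 0.1 mM vanadate) with 1 mg/mL histone H1. DMSO controls.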
Target sequence in this assay (P11309 whole entry): as the sequence (P11309 whole entry, looked up) above

Sequence of Dual specificity protein kinase CLK1 (Homo sapiens) (P49759 whole entry, looked up, canonical isoform): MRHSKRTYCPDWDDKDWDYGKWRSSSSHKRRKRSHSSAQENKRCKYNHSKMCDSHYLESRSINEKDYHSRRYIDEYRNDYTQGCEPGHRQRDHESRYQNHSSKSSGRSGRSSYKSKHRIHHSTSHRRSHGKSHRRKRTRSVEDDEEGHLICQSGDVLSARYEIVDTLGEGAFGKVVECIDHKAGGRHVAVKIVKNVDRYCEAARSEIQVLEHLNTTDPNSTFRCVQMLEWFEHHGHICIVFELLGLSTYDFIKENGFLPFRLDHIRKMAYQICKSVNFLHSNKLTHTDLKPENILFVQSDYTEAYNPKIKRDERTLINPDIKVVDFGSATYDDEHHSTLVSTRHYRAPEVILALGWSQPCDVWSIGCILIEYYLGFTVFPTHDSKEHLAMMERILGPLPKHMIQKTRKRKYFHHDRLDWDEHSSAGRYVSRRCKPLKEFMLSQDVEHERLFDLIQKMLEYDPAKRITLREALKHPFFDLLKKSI
Sequence of Dual specificity protein kinase CLK1 (P22518 whole entry): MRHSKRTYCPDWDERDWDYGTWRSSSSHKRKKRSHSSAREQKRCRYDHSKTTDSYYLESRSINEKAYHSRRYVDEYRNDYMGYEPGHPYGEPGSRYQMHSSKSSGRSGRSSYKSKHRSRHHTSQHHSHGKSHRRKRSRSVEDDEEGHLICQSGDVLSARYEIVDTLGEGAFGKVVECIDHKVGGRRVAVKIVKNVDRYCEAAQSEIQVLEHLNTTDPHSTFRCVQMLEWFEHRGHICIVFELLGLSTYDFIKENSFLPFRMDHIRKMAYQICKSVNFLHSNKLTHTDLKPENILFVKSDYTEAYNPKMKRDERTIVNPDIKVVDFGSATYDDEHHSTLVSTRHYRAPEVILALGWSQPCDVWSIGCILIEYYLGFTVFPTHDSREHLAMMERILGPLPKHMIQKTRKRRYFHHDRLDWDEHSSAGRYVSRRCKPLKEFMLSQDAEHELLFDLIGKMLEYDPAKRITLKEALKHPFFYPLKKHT
Sequence of Dual specificity protein kinase CLK3 (O35492 whole entry, the tested form may be a part): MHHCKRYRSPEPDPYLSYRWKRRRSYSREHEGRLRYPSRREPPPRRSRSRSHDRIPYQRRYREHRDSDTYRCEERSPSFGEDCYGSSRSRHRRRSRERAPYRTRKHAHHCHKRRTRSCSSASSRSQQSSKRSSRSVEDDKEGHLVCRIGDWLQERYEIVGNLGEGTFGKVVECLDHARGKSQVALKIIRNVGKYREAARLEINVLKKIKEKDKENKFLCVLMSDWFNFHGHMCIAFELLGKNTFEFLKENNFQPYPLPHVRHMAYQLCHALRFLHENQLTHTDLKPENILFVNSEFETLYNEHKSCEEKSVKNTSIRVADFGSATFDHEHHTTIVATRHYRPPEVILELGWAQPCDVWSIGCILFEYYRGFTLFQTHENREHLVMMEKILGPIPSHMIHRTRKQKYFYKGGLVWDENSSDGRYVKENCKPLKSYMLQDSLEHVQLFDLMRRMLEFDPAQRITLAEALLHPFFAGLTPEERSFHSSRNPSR
Sequence of Dual specificity protein kinase CLK3 (Homo sapiens) (P49761 whole entry, looked up): as the sequence (O35492 whole entry, the tested form may be a part) above, with I55L, H64R, C83Y, S86P, A99G, S484T counted along it
Sequence of Dual specificity protein kinase CLK2 (Homo sapiens) (P49760 whole entry, looked up): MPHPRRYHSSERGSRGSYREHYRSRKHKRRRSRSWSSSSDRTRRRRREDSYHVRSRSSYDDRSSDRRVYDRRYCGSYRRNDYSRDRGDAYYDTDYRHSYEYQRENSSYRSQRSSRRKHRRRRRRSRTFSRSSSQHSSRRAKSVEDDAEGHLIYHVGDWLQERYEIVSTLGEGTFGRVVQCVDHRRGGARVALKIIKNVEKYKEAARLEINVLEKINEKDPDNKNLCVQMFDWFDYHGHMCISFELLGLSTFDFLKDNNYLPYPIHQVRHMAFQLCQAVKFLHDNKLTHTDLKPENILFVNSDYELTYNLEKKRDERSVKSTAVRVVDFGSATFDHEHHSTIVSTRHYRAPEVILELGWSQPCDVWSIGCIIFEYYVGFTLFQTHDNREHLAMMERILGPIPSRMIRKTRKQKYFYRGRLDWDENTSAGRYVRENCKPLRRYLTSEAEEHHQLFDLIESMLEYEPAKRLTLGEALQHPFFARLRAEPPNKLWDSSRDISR
Sequence of Dual specificity protein kinase CLK1 (Mus musculus) (P22518 whole entry, looked up): as the sequence (P22518 whole entry) above
Sequence of Dual specificity protein kinase CLK4 (Homo sapiens) (Q9HAZ1 whole entry, looked up): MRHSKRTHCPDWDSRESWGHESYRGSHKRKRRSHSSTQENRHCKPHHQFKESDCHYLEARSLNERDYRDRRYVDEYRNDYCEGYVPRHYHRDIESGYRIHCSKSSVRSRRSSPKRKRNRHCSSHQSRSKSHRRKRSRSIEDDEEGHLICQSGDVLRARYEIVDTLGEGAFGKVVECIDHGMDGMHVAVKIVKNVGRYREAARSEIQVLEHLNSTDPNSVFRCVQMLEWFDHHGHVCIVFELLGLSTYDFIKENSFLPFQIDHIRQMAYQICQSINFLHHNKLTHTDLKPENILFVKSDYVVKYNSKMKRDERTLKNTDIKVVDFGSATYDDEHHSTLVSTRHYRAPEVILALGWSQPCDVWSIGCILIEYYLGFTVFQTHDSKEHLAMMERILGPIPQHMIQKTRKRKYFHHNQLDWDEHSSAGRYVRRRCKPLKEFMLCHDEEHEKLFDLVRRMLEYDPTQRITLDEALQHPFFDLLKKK
Sequence of Cyclin-dependent kinase 5/CDK5 activator 1 (Homo sapiens) (Q00535 whole entry): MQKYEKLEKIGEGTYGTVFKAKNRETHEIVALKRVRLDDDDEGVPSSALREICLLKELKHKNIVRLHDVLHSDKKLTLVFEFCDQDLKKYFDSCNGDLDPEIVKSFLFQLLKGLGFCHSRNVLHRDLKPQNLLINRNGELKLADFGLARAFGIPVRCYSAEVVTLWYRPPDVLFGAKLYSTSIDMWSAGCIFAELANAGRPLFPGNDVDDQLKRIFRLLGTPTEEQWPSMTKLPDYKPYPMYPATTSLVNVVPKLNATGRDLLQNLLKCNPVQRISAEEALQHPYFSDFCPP
Sequence of Cyclin-dependent kinase 5/CDK5 activator 1 (Homo sapiens) (Q15078 99-307 partner limits assumed): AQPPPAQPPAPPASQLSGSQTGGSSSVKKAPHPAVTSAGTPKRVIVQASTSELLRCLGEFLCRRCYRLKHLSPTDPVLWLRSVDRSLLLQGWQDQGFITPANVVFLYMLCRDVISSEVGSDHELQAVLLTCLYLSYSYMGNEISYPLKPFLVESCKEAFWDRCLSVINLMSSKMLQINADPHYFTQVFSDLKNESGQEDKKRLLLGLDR

SMILES	IC50 [1] [nM]	inhibition [5]	IC50 [7] [nM]	IC50 [8] [nM]	IC50 [9] [nM]	IC50 [20] [nM]	IC50 [21] [nM]	IC50 [22] [nM]	also measured
CCCNC1=N/C(=C\c2ccc(Br)cc2)C(=O)N1C	8800	inactive							inhibition [2]: inactive; inhibition [3]: inactive; inhibition [4]: inactive; inhibition [6]: inactive
O=C1NC(Nc2ccccc2)=N/C1=C\c1ccc2c(c1)OCO2	> 10000	inactive	40	15	> 10000				inhibition [10]: Active; inhibition [11]: Active; inhibition [12]: Active; inhibition [13]: Active; inhibition [14]: Active; inhibition [15]: Active; increase in exon inclusion ratio [16]: Dose-dependent effect; inhibition [17]: Active; inhibition [18]: Active; inhibition [19]: Active
CN1C(=O)/C(=C/c2ccc3c(c2)OCO3)N=C1NCC1CC1	510		200	130		340	> 10000	2100	
CN1C(=O)/C(=C/c2ccc3c(c2)OCO3)N=C1N [LEUCETTAMINE B]	6400		2800	400	> 10000	1500	> 10000	> 10000	
